IDE cell inh = inhibits human insulin-degrading enzyme in HEK cells. P14735. FAbetaB cleavage, fluorescence polarization. inhibition, % at 5.59 µM. 320,000 tested, 0.41% active. AID 434962;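 active = percent inhibition above the average of all tested compounds plus 3 SD, set per screening campaign, cut at about 16% in these data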;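 note: IDE supplied by intact live HEK cells; FP after avidin binding of uncleaved biotin substrate so inhibition keeps polarization high; 0% = DMSO wells and 100% = 60 µM reference IDE inhibitor Ii1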
Rpn11 block = Rpn11 (human) deubiquitinase inhibition | 360,000 tested, 0.59% active | human 26S proteasome, Ub4-pepOG fluorescence polarization; 20S core pre-blocked with epoxomicin | O00487 | AID 588493 | inhibition, % at 20 µM;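 active = inhibition at 20 µM, scaled to each plate's controls, above about 33%, limit read from the data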
CSN inh = inhibitors of human CSN-mediated cullin deneddylation. Q92905. Purified CSN, SCF-Nedd8-OG deneddylation, fluorescence polarization. inhibition, % at 12.5 µM. 360,000 tested, 0.38% active. AID 651999;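 active = pattern-corrected inhibition above about 35%, with an unprinted fluorescence ratio check between 0.5 and 1.5, limit read from the data, passing the limit was not always enough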;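 note: 0% = enzyme with substrate and 100% = substrate without enzyme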
Target sequence (Q92905 whole entry, looked up, one chain of several): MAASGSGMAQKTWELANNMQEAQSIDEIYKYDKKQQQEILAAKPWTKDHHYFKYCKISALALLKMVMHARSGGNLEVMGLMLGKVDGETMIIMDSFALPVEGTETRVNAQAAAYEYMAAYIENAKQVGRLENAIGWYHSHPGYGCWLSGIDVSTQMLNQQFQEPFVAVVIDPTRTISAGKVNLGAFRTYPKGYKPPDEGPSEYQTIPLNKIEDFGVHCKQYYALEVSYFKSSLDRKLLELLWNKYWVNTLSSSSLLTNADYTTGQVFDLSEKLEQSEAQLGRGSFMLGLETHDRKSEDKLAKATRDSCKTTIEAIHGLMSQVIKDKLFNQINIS
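assay system = purified human Csn5 enzyme expressed in HEK293T cells | amount = 0.24 nM enzyme | buffer or medium = Tris/NaCl/DTT buffer, pH 7.5 | reagent = 10 nM SCFSkp2-Nedd8OG | compound = one concentration, 12.5 µM, 0.25% DMSO | times = 90 min reaction at room temperature | signal = FP | read-out basis = % inhibition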
IDE act = boosts human insulin-degrading enzyme activity in HEK cells | P14735 | FAbeta-B cleavage, fluorescence polarization; 0% vehicle, 100% cell-free pure enzyme wells | activation, % at 5.96 µM | 340,000 tested, 0.073% active;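 active = activation above the mean of all tested compounds plus 3 SD, set per screening campaign, cut at about 17% in these data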
TPT1 inh = C. albicans TPT1 enzyme inhibition. inhibition, % at 5 µM. recombinant caTPT1, FP RNA substrate dephosphorylation. AID 1962. 300,000 tested, 0.81% active;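 active = inhibition above the mean of all tested compounds plus 3 SD, set per screening campaign, cut at about 24% in these data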;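 note: plate controls were DMSO alone for no effect and ferristatin control at 100 nM for full effect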
HNF4A DNA FP = change in binding of human HNF4 alpha to DNA; P41235; HNF4a-FITC DNA binding, fluorescence polarization, 1 h; activity change, % at 10 µM; 360,000 tested, 0.3% active; AID 1224865; in the data active = activity change above about 30%, passing the limit was not always enough
Active calls of the source: *; · = not tested or not shown. The list is not random: actives were taken first. Their share in the collection is about 1.7%.

SMILES	IDE cell inh	Rpn11 block	CSN inh	IDE act	TPT1 inh	HNF4A DNA FP
COc1ccc(S(=O)(=O)NC(CC(C)C)C(=O)NC(C)c2cccs2)cc1 (stereo not given)	-1	-9	-3	4	·	0
CC(CCC(C)C(C)(C)C)[C@@H]1CC[C@H]2C3C[C@H](OS(O)(=S)=S)[C@H]4C[C@H](OS(O)(=S)=S)[C@@H](OS(O)(=S)=S)C[C@]4(C)[C@H]3CC[C@]12C (stereo not given in full) (tested in a mixture with another compound)	-11	133*	35*	11	·	-82
CCCCNC(=O)c1[nH]c(C)c(C(C)=O)c1C	-2	-4	-1	4	-2	34*
O=C(CC(=O)c1ccccc1)Nc1ccc(Cl)cc1	-2	-7	0	1	-3	42*
Cc1c(C)c2c(OCC(=O)NCc3ccncc3)cc3c(c2oc1=O)CCC(C)(C)O3	9	-10	1	-10	0	4
O=C(CSc1nc(N2CCOCC2)nc(N2CCOCC2)n1)Nc1ccc([N+](=O)[O-])cc1	-14	2	2	23*	2	2
O=C(c1cc2cc(Cl)ccc2[nH]1)N1CCN(c2ccccn2)CC1	0	4	1	1	-6	-3
N=C1S/C(=C\c2ccccc2)C(=O)N1c1ccc(F)cc1	-2	1	1	0	-2	-1
CCCCN(CCCC)c1nc2ccccc2nc1C(C#N)C(=O)NCCCOC (stereo not given)	4	·	99*	-1	8	-1
COc1ccc(-c2coc3c(C(=O)N4CCN(C)CC4)cccc23)c(C)c1	·	-6	0	·	·	-1
CCOC(=O)C(C)Sc1ncc(-c2ccc(Cl)cc2)cn1 (stereo not given)	-1	-14	2	8	-3	73*
COC(=O)c1ccc2c(c1C(=O)OC)CN(S(=O)(=O)C(C)(C)C)[C@H]2CCO	·	-1	-2	-1	·	-2
Cc1ccc(NC(=O)C2CC(=O)N(c3ccc4c5c(cccc35)CC4)C2)cc1 (stereo not given)	10	0	35*	-7	-3	2
Cc1ccc(NC(=O)CN2C(=O)N/C(=C/c3cc(C)n(-c4cccc(C(=O)O)c4)c3C)C2=O)cc1	·	-5	33	1	·	-12
CCc1nc(N)c(C#N)c(-c2ccc(F)cc2)c1C	7	6	-2	8	-5	-3
CC(C)(C)OC(=O)C[C@H]1C/C=C\C[C@@H](CC(=O)N(CCO)Cc2ccccc2)C(=O)N[C@@H](Cc2ccccc2)COC1=O	3	0	0	6	·	-8
COc1ccc(-c2csc3nc(-c4ccc(C)cc4)oc(=O)c23)cc1OC	6	4	-3	0	1	48*
Cc1ccc(C(=O)Nc2nc3c(s2)CCCC3)o1	-7	1	-3	1	-3	1
COc1ccc(S(=O)(=O)NCc2cccnc2)cc1	0	-3	-1	6	5	1
OCCNc1nc2ccccc2n1CC(O)c1ccccc1 (stereo not given)	-2	-12	-6	8	2	120*
CCOc1ccc(Nc2nc(N)c3ccccc3n2)cc1	·	1	4	-1	·	60*
Cc1ccc(C)c(S(=O)(=O)N2CCCC2CNC(=O)C(=O)NCC2CCCO2)c1 (stereo not given)	-7	-12	5	3	-2	34*
CC[C@]12c3[nH]c4ccc(Cl)cc4c3CCN1C(=O)[C@@H](CC(=O)NCCN1CCOCC1)C[C@@H]2C(=O)N1CCN(C(=O)c2ccco2)CC1	·	1	95*	2	·	-1
Cc1ccc2nc(-c3ccc(NC(=O)CN4CCN(C(=O)c5ccco5)CC4)cc3)sc2c1	18*	32	3	-8	3	1
Nc1ccccc1CCc1ccccc1N	·	0	0	·	·	0
Cc1noc(/C=C/c2ccco2)c1S(=O)(=O)N1CCC(C(=O)N2c3ccccc3CC2C)CC1 (stereo not given)	-1	36	18	2	7	44*
Cc1csc(SCC(=O)Nc2cccc(S(=O)(=O)N3CCCC3)c2)n1	0	-5	106*	-1	2	-3
CSc1ccccc1OCc1cc(C(=O)NCCn2nc(C)cc2C)no1	-5	-2	1	34*	5	1
